Measured values published in ChEMBL document CHEMBL4477254, “Synthesis and biological evaluation of some novel triazole hybrids of curcumin mimics and their selective anticancer activity against breast and prostate cancer cell lines” (Bioorg Med Chem Lett, 2016).
≈ marks a conversion by molar mass, not a printed value. Calls of active or inactive are those of the source. The rule behind the calls is not given here.

Experiments:
MDA-MB-231 [1] = test: Cytotoxicity against human MDA-MB-231 cells assessed as decrease in cell viability after 24 hrs by MTT assay; format: functional, cell-based; settings: MDA-MB-231, 24 h
In short: (§1)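 Cell viability by MTT after 24 h compound exposure; curcumin as standard. IC50 in µM from three independent experiments, expressed as mean ± SE.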

4T1 [2] = test: Potency index, ratio of curcumin IC50 to compound IC50 in mouse 4T1 cells; format: functional
In short: (§2)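 IC50 came from an MTT viability assay after 24 h compound exposure, with curcumin run as the standard. Values are mean ± SE of three independent experiments. The index is the curcumin IC50 divided by the compound IC50 in the same cell line.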

MCF7 [3] = test: Induction of morphological changes in human MCF7 cells assessed as cell detachment at >6 uM after 24 hrs by phase contrast microscopy; format: functional, cell-based
In short: (§3)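 Cells were exposed to a range of concentrations for 24 h. Cell number and morphology, including detachment from the surface, were assessed by phase-contrast microscopy at 10X magnification.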

MCF7 [4] = test: Cytotoxicity against human MCF7 cells assessed as decrease in cell viability after 24 hrs by MTT assay; format: functional, cell-based; settings: MCF7, 24 h; in short: as §1
MCF7 [5] = test: Induction of apoptosis in human MCF7 cells assessed as necrotic cells at 6 uM after 24 hrs by annexin V-FITC/propidium iodide staining based flow cytometry (reference value: 4.76%); format: functional
In short: (§4)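 Apoptosis by Annexin V-FITC/PI dual staining: MCF-7 cells treated 24 h at 3, 6 and 9 µM, then harvested, stained and acquired by flow cytometry; early apoptotic = AnnexinV+/PI−, live = AnnexinV−/PI−, necrotic = AnnexinV−/PI+.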

DU-145 [6] = test: Potency index, ratio of curcumin IC50 to compound IC50 in human DU145 cells; format: functional; in short: as §2
[7] = Protein binding in rat plasma at 8 ug/ml after 15 mins by UPLC based charcoal adsorption method; format: ADME, cell-free; settings: read-out: PPB (converted)
[8] = Stability of the compound in simulated intestinal fluid assessed as compound remaining after 2 hrs at 37 degC by UPLC analysis; format: ADME; settings: read-out: Stability
PC-3 [9] = test: Cytotoxicity against human PC3 cells assessed as decrease in cell viability after 24 hrs by MTT assay; format: functional, cell-based; settings: PC-3, 24 h; in short: as §1
MCF7 [10] = test: Cell cycle arrest in human MCF7 cells assessed as accumulation at G0/G1 phase at 3 uM after 24 hrs by propidium iodide staining based flow cytometry (reference value: 45.67%); format: functional
In short: (§5)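 Cells treated 24 h with test compound, MCF-7 at various concentrations and PC-3 at various concentrations; cells harvested, stained with propidium iodide and acquired by flow cytometry for cell cycle phase distribution.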

4T1 [11] = test: Cytotoxicity against mouse 4T1 cells assessed as decrease in cell viability after 24 hrs by MTT assay; format: functional, cell-based; settings: 4T1, 24 h; in short: as §1
[12] = target: Serine/threonine-protein kinase AKT (Homo sapiens) (UniProt P31751+Q9Y243+P31749); test: Inhibition of Akt phosphorylation at […] in human MCF7 cells at 9 uM after 24 hrs by Western blot analysis; format: cell-based
Serine/threonine-protein kinase AKT (Homo sapiens), sequence (P31749 whole entry, looked up): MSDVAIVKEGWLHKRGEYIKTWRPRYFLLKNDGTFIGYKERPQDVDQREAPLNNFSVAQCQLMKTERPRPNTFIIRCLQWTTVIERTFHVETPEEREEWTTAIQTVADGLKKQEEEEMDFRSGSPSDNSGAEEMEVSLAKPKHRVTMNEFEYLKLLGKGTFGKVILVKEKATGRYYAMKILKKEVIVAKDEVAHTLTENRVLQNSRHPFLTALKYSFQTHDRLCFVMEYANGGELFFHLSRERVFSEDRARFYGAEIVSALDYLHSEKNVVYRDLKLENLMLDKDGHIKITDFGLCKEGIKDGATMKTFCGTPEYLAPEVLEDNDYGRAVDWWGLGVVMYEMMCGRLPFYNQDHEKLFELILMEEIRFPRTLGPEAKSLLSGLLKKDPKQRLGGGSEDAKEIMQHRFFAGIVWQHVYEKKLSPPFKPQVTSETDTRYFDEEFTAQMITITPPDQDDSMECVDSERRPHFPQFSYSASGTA
Serine/threonine-protein kinase AKT (Homo sapiens), sequence (P31751 whole entry, looked up): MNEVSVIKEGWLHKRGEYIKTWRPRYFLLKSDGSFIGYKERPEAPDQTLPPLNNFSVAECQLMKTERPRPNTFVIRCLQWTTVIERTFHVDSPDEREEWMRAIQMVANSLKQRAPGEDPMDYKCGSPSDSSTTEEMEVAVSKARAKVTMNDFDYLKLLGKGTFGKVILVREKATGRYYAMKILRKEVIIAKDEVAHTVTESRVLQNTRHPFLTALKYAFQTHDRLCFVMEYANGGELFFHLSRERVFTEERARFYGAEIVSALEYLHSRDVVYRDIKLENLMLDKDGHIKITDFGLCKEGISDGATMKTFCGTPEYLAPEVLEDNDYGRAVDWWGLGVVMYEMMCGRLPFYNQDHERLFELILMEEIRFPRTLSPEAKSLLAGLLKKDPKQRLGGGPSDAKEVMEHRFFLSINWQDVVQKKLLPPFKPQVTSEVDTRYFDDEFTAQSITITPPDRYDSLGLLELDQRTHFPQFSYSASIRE
Serine/threonine-protein kinase AKT (Homo sapiens), sequence (Q9Y243 whole entry, looked up): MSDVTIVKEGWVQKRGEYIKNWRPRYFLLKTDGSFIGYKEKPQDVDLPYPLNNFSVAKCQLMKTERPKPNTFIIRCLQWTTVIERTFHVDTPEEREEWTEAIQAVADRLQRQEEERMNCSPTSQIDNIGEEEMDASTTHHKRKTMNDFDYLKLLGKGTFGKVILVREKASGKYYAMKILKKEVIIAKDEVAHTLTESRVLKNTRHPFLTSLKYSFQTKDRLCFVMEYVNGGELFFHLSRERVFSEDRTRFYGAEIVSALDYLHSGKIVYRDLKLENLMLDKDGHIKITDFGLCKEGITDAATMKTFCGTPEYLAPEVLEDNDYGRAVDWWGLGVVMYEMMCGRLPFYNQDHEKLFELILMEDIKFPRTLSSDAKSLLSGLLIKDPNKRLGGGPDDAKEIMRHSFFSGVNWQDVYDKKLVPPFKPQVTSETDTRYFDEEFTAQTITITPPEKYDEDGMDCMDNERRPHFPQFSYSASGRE
In short: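 Protein expression was analysed by Western blotting of cells harvested after 24 h compound treatment.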

DU-145 [13] = test: Cytotoxicity against human DU145 cells assessed as decrease in cell viability after 24 hrs by MTT assay; format: functional, cell-based; settings: DU-145, 24 h; in short: as §1
[14] = Stability of the compound in simulated gastric fluid assessed as compound remaining after 1 hr at 37 degC by UPLC analysis; format: ADME; settings: read-out: Stability
[15] = Solubility of the compound in distilled water after 24 hrs by HPLC based shake flask method; format: physicochemical
[16] = Stability in rat plasma assessed as compound remaining after 2 hrs at 37 degC by UPLC analysis; format: ADME, cell-free; settings: read-out: Stability
In short: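 Compound was incubated in plasma, and the percentage remaining intact was calculated at time points up to 2 h.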

PC-3 [17] = test: Potency index, ratio of curcumin IC50 to compound IC50 in human PC3 cells; format: functional; in short: as §2
MCF7 [18] = test: Induction of apoptosis in human MCF7 cells assessed as decrease in live cells after 24 hrs by annexin V-FITC/propidium iodide staining based flow cytometry; format: functional, cell-based; in short: as §4
[19] = Intrinsic clearance in liver microsomes (unknown origin) assessed per mg of protein at 5 ug/ml in presence of NADPH by UPLC analysis; format: ADME, Microsome
MCF7 [20] = test: Cell cycle arrest in human MCF7 cells assessed as increase in cells at S phase after 24 hrs by propidium iodide staining based flow cytometry; format: functional; in short: as §5
MCF7 [21] = test: Cell cycle arrest in human MCF7 cells assessed as accumulation at S phase at 9 uM after 24 hrs by propidium iodide staining based flow cytometry (reference value: 34.03%); format: functional; in short: as §5
MDA-MB-231 [22] = test: Potency index, ratio of curcumin IC50 to compound IC50 in human MDA-MB-231 cells; format: functional; in short: as §2
HEK293 = test: Cytotoxicity against human HEK293 cells assessed as decrease in cell viability after 24 hrs by MTT assay; format: cell-based; settings: HEK293, 24 h; in short: as §1
PC-3 [23] = test: Cell cycle arrest in human PC3 cells assessed as accumulation at G0/G1 phase at 4.8 uM after 24 hrs by propidium iodide staining based flow cytometry (reference value: 72.73%); format: functional; in short: as §5
PC-3 [24] = test: Induction of morphological changes in human PC3 cells assessed as decrease in cell number at 2.4 to 8.8 uM after 24 hrs by phase contrast microscopy; format: functional, cell-based; in short: as §3
PC-3 [25] = test: Inhibition of colony formation in human PC3 cells incubated for 24 hrs measured till day 7 by crystal violet staining based assay; format: functional, cell-based
In short: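 Cells were treated with a range of concentrations for 24 h. The medium was then replaced with complete medium and cells were grown for 7 days. Colonies were stained with 0.1% crystal violet.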

PC-3 [26] = test: Cell cycle arrest in human PC3 cells assessed as accumulation at S phase at 8.8 uM after 24 hrs by propidium iodide staining based flow cytometry (reference value: 25.01%); format: functional; in short: as §5
PC-3 [27] = test: Induction of apoptosis in human PC3 cells assessed as necrotic cells at 8.8 uM after 24 hrs by annexin V-FITC/propidium iodide staining based flow cytometry (reference value: 2.52%); format: functional
In short: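 MCF-7 cells exposed to 3, 6 or 9 μM and PC-3 cells to 4.8 or 8.8 μM for 24 h, then harvested and dual-stained with Annexin V-FITC/PI and read by flow cytometry. Gates: live AnnexinV⁻/PI⁻, early apoptotic AnnexinV⁺/PI⁻, necrotic AnnexinV⁻/PI⁺.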

[28] = Intrinsic hepatic clearance in liver microsomes (unknown origin) assessed per mg of protein at 8 ug/ml in presence of NADPH by UPLC analysis; format: ADME, Microsome; settings: read-out: CLH (converted)
PC-3 [29] = test: Increase in Bax expression in human PC3 cells at 4.8 to 8.8 uM after 24 hrs by Western blot analysis; format: functional, cell-based
In short: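 MCF-7 or PC-3 cells treated with compound for 24 h, harvested; PCNA, Bax and Bcl-2 protein expression checked by Western blotting.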

PC-3 [30] = test: Induction of mitochondrial membrane depolarization in human PC3 cells at 8.8 uM after 24 hrs by JC-1 staining based flow cytometry (reference value: 4.51%); format: functional
[31] = Drug metabolism in liver microsomes (unknown origin) assessed as compound remaining at 8 ug/ml after 5 mins in presence of NADPH by UPLC analysis; format: ADME, Microsome; settings: read-out: Drug metabolism
In short: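 Microsomal metabolic stability; percentage of compound remaining intact measured after 5 min incubation in presence of microsomes.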

| SMILES | IC50 (MDA-MB-231 [1]) [µM] | Ratio IC50 (4T1 [2]) | IC50 (MCF7 [4]) [µM] | Ratio IC50 (DU-145 [6]) | fraction unbound at 0.25 h, 8 ug/ml [7] | remaining at 2 h [8] [%] | IC50 (PC-3 [9]) [µM] | IC50 (4T1 [11]) [µM] | IC50 (DU-145 [13]) [µM] | remaining at 1 h [14] [%] | solubility thermodynamic at 24 h [15] [µg/mL] | remaining at 2 h [16] [%] | Ratio IC50 (PC-3 [17]) | Ratio IC50 (MDA-MB-231 [22]) | IC50 (HEK293) [µM] | also measured |
| --- | --- | --- | --- | --- | --- | --- | --- | --- | --- | --- | --- | --- | --- | --- | --- | --- |
| O=C1/C(=C/c2ccccc2F)CN(Cc2cn(Cc3ccc(F)cc3)nn2)C/C1=C\c1ccccc1F | 10 | <=9.3 | 6 | ≤ 9.5 | 0.188 | 65 | 19.4 | 6.4 | 8.7 | 85 | 2.08 (≈ 4.16 µM) | 96 | <=5.7 | <=8.3 | 46 | Activity (MCF7 [3]): Active; Activity (MCF7 [5]): 4.28%; Activity (MCF7 [10]): 38.9%; inhibition [12]: 100%; Activity (MCF7 [18]): Dose-dependent effect; CLint [19]: 176 µL/min/mg; Activity (MCF7 [20]): Dose-dependent effect; Activity (MCF7 [21]): 62.67% |
| Cc1ccc(/C=C2\CN(Cc3cn(Cc4ccccc4F)nn3)C/C(=C\c3ccc(C)cc3)C2=O)cc1 | 10 | <=9.3 | 28.7 | ≤ 9.5 | 0.0301 | 30 | 8.8 | 18 | 9.5 | 92 | 1.12 (≈ 2.27 µM) | 90 | <=5.7 | <=8.3 | > 100 | Activity (PC-3 [23]): 70.62%; Activity (PC-3 [24]): Active; inhibition (PC-3 [25]): Dose-dependent effect; Activity (PC-3 [26]): 23.61%; Activity (PC-3 [27]): 0.75%; CLint scaled at 8 ug/ml [28]: 2630 mL/min/kg; Activity (PC-3 [29]): Active; Activity (PC-3 [30]): 32.02%; remaining at 5 min, 8 ug/ml [31]: 66% |
